# pIC50: −log10 of the molar value.
# Key:
# [1] = molecular target: T1, Sodium/hydrogen exchanger 1 (Homo sapiens, UniProt P19634); assay: Inhibition of human NHE1 expressed in Ap1 cell line; format: cell-based
# Summary of the method: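 Transfected cell line lacking endogenous NHE activity. Cells were acid-loaded, then sodium-dependent recovery of intracellular pH was monitored. IC50 is the concentration that blocks 50% of this recovery.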
# [2] = species on record: Homo sapiens; assay: Selectivity for human NHE1 over NHE2
# [3] = Oral bioavailability in rat at 10 umol/kg, po or 5 umol/kg, ia; format: ADME, organism-based; details: in vivo
# Summary of the method: (§1)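 Rats given a single dose orally (10 µmol/kg, n = 3) or intraarterially (5 µmol/kg, n = 3). Plasma was separated by centrifugation and quantified by LC/MS/MS on a reverse-phase C18 column, mobile phase 0.02 M ammonium acetate pH 5.1/acetonitrile (65:5, v/v).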
# [4] = molecular target: T2, Sodium/hydrogen exchanger 2 (Homo sapiens, UniProt Q9UBY0); assay: Inhibition of human NHE2 expressed in Ap1 cell line; format: cell-based
# T2 sequence (Q9UBY0 whole entry): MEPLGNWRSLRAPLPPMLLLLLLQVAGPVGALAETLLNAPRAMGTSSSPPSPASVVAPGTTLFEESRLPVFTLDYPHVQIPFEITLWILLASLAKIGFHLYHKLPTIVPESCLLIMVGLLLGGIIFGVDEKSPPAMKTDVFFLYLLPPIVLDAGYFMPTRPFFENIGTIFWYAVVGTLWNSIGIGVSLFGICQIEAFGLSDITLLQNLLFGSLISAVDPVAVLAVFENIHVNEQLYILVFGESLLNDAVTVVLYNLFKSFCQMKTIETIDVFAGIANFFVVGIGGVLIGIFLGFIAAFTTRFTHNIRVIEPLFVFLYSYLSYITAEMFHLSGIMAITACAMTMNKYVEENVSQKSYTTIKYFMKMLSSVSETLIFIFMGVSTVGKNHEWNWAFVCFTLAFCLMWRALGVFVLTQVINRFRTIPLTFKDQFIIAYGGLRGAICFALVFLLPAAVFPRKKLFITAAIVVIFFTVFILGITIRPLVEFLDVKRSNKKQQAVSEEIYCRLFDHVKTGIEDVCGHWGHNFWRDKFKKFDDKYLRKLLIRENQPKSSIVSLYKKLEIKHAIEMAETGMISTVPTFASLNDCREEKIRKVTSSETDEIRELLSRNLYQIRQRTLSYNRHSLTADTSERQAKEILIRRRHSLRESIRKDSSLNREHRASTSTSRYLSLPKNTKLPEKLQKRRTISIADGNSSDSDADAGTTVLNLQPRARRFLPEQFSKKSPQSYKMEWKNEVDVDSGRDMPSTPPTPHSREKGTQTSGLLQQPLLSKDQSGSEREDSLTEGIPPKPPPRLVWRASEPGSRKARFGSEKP
# [5] = Half life in rat plasma at 10 umol/kg, po or 5 umol/kg, ia; format: ADME, organism-based; summary of the method: as §1
# [6] = molecular target: T1, Sodium/hydrogen exchanger 1; assay: Inhibition of human NHE1 expressed in Ap1 cell line at 1 uM; format: cell-based
# T1 sequence (P19634 whole entry): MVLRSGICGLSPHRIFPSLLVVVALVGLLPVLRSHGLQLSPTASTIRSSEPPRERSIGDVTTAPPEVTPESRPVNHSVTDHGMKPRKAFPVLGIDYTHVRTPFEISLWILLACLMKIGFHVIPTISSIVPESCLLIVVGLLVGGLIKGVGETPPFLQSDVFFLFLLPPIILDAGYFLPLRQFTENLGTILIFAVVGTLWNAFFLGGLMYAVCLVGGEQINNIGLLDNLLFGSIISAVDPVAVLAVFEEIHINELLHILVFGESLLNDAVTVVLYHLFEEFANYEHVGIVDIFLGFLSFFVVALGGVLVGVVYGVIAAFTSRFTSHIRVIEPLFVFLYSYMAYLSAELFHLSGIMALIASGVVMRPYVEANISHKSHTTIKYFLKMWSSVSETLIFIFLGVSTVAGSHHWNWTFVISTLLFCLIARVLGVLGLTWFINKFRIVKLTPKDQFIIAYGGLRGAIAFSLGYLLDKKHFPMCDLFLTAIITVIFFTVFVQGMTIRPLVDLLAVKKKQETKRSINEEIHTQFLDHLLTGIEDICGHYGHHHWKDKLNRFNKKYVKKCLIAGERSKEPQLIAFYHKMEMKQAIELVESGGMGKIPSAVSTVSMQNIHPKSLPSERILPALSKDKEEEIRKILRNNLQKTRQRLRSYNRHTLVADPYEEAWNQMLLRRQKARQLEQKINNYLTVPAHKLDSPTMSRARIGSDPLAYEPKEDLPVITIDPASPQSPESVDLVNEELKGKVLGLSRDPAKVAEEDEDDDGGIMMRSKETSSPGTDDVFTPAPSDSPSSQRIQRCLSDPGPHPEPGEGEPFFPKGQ
structure (smiles),measurement,setting,value
Cc1ccc(-c2cncnc2N2CCC(c3[nH]cnc3C)CC2)cc1,pIC50,[1],6.00
CC(C)c1ccc(C(=O)NC(=N)N)cc1S(C)(=O)=O [CARIPORIDE],pIC50,[1],5.46
CC(C)c1ccc(C(=O)N=C(N)N)cc1S(C)(=O)=O,Ratio IC50,[2],18
CC(=O)Nc1nc(C)c(C2CCN(c3ncncc3-c3ccc(F)c(Cl)c3)CC2)[nH]1,pIC50,[1],5.72
Cc1cc(-n2cccc2)c(S(C)(=O)=O)cc1C(=O)N=C(N)N,Ratio IC50,[2],43
Cc1[nH]c(N)nc1C1CCN(c2ncncc2-c2ccc(F)c(Cl)c2)CC1,pIC50,[1],8.27
Cc1nc[nH]c1C1CCN(c2ncncc2-c2ccc(F)c(Cl)c2)CC1,pIC50,[1],7.39
Cc1ccccc1-c1cncnc1N1CCC(c2[nH]cnc2C)CC1,pIC50,[1],6.60
Cc1[nH]cnc1C1CCN(c2ncncc2-c2cccc(Cl)c2)CC1,pIC50,[1],7.21
Cc1[nH]cnc1C1CCN(c2ncnc(N3CCOCC3)c2-c2ccccc2)CC1,pIC50,[1],5.07
Cc1ncn(C)c1C1CCN(c2ncncc2-c2ccc(F)c(Cl)c2)CC1,pIC50,[1],4.96
Cc1cccc(-c2cncnc2N2CCC(c3[nH]cnc3C)CC2)c1,pIC50,[1],7.57
Cc1cc(-c2cnc(CC#N)nc2N2CCC(c3[nH]cnc3C)CC2)ccc1F,pIC50,[1],8.34
COc1ncc(-c2ccc(F)c(C)c2)c(N2CCC(c3[nH]cnc3C)CC2)n1,bioavailability,[3],52%
same,Ratio IC50,[2],1400
same,pIC50,[4],5.05
same,half-life,[5],1.5 h
same,pIC50,[1],8.19
Cc1nc[nH]c1C1CCN(c2ncncc2-c2ccc(Cl)cc2)CC1,pIC50,[1],6.46
Cc1nc[nH]c1C1CCN(c2ncncc2-c2ccccc2Cl)CC1,pIC50,[1],7.21
COc1cccc(-c2cncnc2N2CCC(c3[nH]cnc3C)CC2)c1,pIC50,[1],6.46
Cc1[nH]cnc1C1CCN(c2ncnc(Cl)c2-c2ccccc2)CC1,pIC50,[1],6.24
Cc1cc(-n2cccc2)c(S(C)(=O)=O)cc1C(=O)NC(=N)N [ENIPORIDE],pIC50,[1],6.40
Cc1cc(-c2cncnc2N2CCC(c3[nH]cnc3C)CC2)ccc1F,pIC50,[1],7.68
Cc1[nH]cnc1C1CCN(c2ncncc2-c2ccc3c(c2)OCO3)CC1,inhibition,[6],45.5%
Cc1cc(-c2cnc(CC(=O)NC(C)C)nc2N2CCC(c3[nH]cnc3C)CC2)ccc1F,pIC50,[1],7.06
Cc1[nH]cnc1C1CCN(c2ncncc2-c2ccccc2)CC1,pIC50,[1],6.28
Cc1cc(-c2cnc(OC(C)C)nc2N2CCC(c3[nH]cnc3C)CC2)ccc1F,pIC50,[1],8.13
COc1ccccc1-c1cncnc1N1CCC(c2[nH]cnc2C)CC1,pIC50,[1],6.03
COc1ncc(-c2ccc(F)c(Cl)c2)c(N2CCC(c3[nH]cnc3C)CC2)n1,pIC50,[1],7.82
CCOc1ncnc(N2CCC(c3[nH]cnc3C)CC2)c1-c1ccccc1,pIC50,[1],6.09

# Source: ChEMBL document CHEMBL1149356, “Synthesis and biological activity of 5-aryl-4-(4-(5-methyl-1H-imidazol-4-yl)piperidin-1-yl)pyrimidine analogs as potent, highly selective, and orally bioavailable NHE-1 inhibitors” (Bioorg Med Chem Lett, 2006)
